Entries after “also recorded” stand apart in the source; their conditions may differ.
What was measured:
[1] = Toxicokinetics in the 90-day dietary study; format: in vivo, Sprague-Dawley rats; conditions: for AUC(0-t): Sprague-Dawley [Crl:CD(SD)], rat, in vivo, po, AUC(0-24)
[2] = system: S. typhimurium strains TA98, TA100, TA1535, TA1537 and E. coli strain WP2 uvrA; test: Bacterial reverse mutation test; format: cell-based, Escherichia coli; conditions: 51-5000 ug/plate, plate incorporation and pre-incubation, ±S9
[3] = Pharmacokinetics and oral bioavailability in rats; format: in vivo, Sprague-Dawley rats; conditions: for half-life / bioavailability / clearance / Tmax: rat, plasma
[4] = In vitro oxidative metabolism, human liver microsomes; format: in vitro ADME
Summary of the method: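 Pooled mixed-gender liver microsomes (human or Sprague-Dawley rat) were incubated with test compound plus NADPH for 60 min at 37 °C, then quenched with acetonitrile. Controls: time-zero and 60-min incubations without NADPH, plus testosterone incubations to confirm microsomal activity. Metabolites were sought by LC/MS full-scan analysis with UV detection at 214, 240 and 254 nm.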

[5] = system: bred female Crl:CD(SD) rats; test: Dose range-finding developmental toxicity study; format: in vivo, rat; conditions: 125, 250, 500, 1000 mg/kg/day oral gavage, gestation Days 6-20

## Cc1nc2cccc(OCC(C)(C)C(=O)NC(C)C)c2c(N)c1C(=O)O [S9632, 4-amino-5-(3-(isopropylamino)-2,2-dimethyl-3-oxopropoxy)-2-methylquinoline-3-carboxylic acid]
[1]; both, 30 mg/kg/day, food ad-mix 30 mg/kg/day, Day 90, Combined
  AUC(0-t): 341 ng·h/mL
[1]; both, 100 mg/kg/day, food ad-mix 100 mg/kg/day, Day 7, Combined
  AUC(0-t): 1040 ng·h/mL
[1]; both, 100 mg/kg/day, food ad-mix 100 mg/kg/day, Day 90, Combined
  AUC(0-t): 1200 ng·h/mL
[1]; female, 30 mg/kg/day, food ad-mix 30 mg/kg/day, Day 90, Female
  AUC(0-t): 389 ng·h/mL
[1]; female, 100 mg/kg/day, food ad-mix 100 mg/kg/day, Day 90, Female
  AUC(0-t): 1400 ng·h/mL
[1]; food ad-mix 30 mg/kg/day, Day 7, Combined
  AUC0-24/dose: 5.92 ng·h/mL/mg/kg
[1]; food ad-mix 30 mg/kg/day, Day 7, Female
  AUC0-24/dose: 3.5 ng·h/mL/mg/kg
[1]; food ad-mix 30 mg/kg/day, Day 7, Male
  AUC0-24/dose: 8.34 ng·h/mL/mg/kg
[1]; food ad-mix 30 mg/kg/day, Day 90, Combined
  AUC0-24/dose: 11.4 ng·h/mL/mg/kg
[1]; food ad-mix 30 mg/kg/day, Day 90, Female
  AUC0-24/dose: 13.0 ng·h/mL/mg/kg
[1]; food ad-mix 30 mg/kg/day, Day 90, Male
  AUC0-24/dose: 9.75 ng·h/mL/mg/kg
[1]; food ad-mix 60 mg/kg/day, Day 7, Combined
  AUC0-24/dose: 6.61 ng·h/mL/mg/kg
[1]; food ad-mix 60 mg/kg/day, Day 7, Female
  AUC0-24/dose: 9.43 ng·h/mL/mg/kg
[1]; food ad-mix 60 mg/kg/day, Day 7, Male
  AUC0-24/dose: 3.79 ng·h/mL/mg/kg
[1]; food ad-mix 60 mg/kg/day, Day 90, Combined
  AUC0-24/dose: 13.3 ng·h/mL/mg/kg
[1]; food ad-mix 60 mg/kg/day, Day 90, Female
  AUC0-24/dose: 9.14 ng·h/mL/mg/kg
[1]; food ad-mix 60 mg/kg/day, Day 90, Male
  AUC0-24/dose: 17.5 ng·h/mL/mg/kg
[1]; food ad-mix 100 mg/kg/day, Day 7, Combined
  AUC0-24/dose: 10.4 ng·h/mL/mg/kg
[1]; food ad-mix 100 mg/kg/day, Day 7, Female
  AUC0-24/dose: 11.7 ng·h/mL/mg/kg
[1]; food ad-mix 100 mg/kg/day, Day 7, Male
  AUC0-24/dose: 9.15 ng·h/mL/mg/kg
[1]; food ad-mix 100 mg/kg/day, Day 90, Combined
  AUC0-24/dose: 12.0 ng·h/mL/mg/kg
[1]; food ad-mix 100 mg/kg/day, Day 90, Female
  AUC0-24/dose: 14.0 ng·h/mL/mg/kg
[1]; food ad-mix 100 mg/kg/day, Day 90, Male
  AUC0-24/dose: 10.0 ng·h/mL/mg/kg
[1]; male, 30 mg/kg/day, food ad-mix 30 mg/kg/day, Day 90, Male
  AUC(0-t): 293 ng·h/mL
[1]; male, 100 mg/kg/day, food ad-mix 100 mg/kg/day, Day 90, Male
  AUC(0-t): 1000 ng·h/mL
[2]
  Reverse mutation (in vitro), result: Negative
[3]; both, Sprague-Dawley [Crl:CD(SD)], iv, 1 mg/kg, apparent plasma half-life (t1/2), range, iv, male and female
  half-life: 11.4 to 16.2 min
[3]; both, Sprague-Dawley [Crl:CD(SD)], po, plasma elimination half-life (t1/2), range, oral administration
  half-life: 42.6 to 83.4 min
[3]; both, Sprague-Dawley, iv, 1 mg/kg, t1/2, intravenous
  half-life: < 16.2 min
[3]; both, Sprague-Dawley, po
  bioavailability: 0.53 to 1.19%
[3]; both, Sprague-Dawley, po, t1/2, oral administration
  half-life: < 83.4 min
[3]; female, Sprague-Dawley [Crl:CD(SD)], po, 100 mg/kg
  bioavailability: 0.83%
[3]; female, Sprague-Dawley, iv, 1 mg/kg
  clearance: 42.5 mL/min/kg
[3]; female, Sprague-Dawley, iv, 1 mg/kg, iv 1.0 mg/kg, Day 1, F
  Tmax: 1.8 min
[3]; female, Sprague-Dawley, iv, 1 mg/kg, t1/2, iv 1.0 mg/kg, Day 1, F
  half-life: 16.2 min
[3]; female, Sprague-Dawley, po, 10 mg/kg
  bioavailability: 1.19%
[3]; female, Sprague-Dawley, po, 30 mg/kg
  bioavailability: 0.77%
[3]; iv 1.0 mg/kg, Day 1, F
  AUC0-last/dose: 411.9 ng·h/mL/mg/kg
[3]; iv 1.0 mg/kg, Day 1, M
  AUC0-last/dose: 330.6 ng·h/mL/mg/kg
[3]; iv, females
  Mean plasma clearance as % of hepatic blood flow: 77.3%
[3]; iv, males
  Mean plasma clearance as % of hepatic blood flow: 93.6%
[3]; male, Sprague-Dawley, iv, 1 mg/kg
  clearance: 51.5 mL/min/kg
[3]; male, Sprague-Dawley, iv, 1 mg/kg, iv 1.0 mg/kg, Day 1, M
  Tmax: 1.8 min
[3]; male, Sprague-Dawley, iv, 1 mg/kg, t1/2, iv 1.0 mg/kg, Day 1, M
  half-life: 11.4 min
[3]; male, Sprague-Dawley, po, 10 mg/kg
  bioavailability: 0.54%
[3]; male, Sprague-Dawley, po, 30 mg/kg
  bioavailability: 0.92%
[3]; male, Sprague-Dawley, po, 100 mg/kg
  bioavailability: 0.53%
[3]; oral gavage 10 mg/kg, Day 1, F
  AUC0-last/dose: 4.92 ng·h/mL/mg/kg
[3]; oral gavage 10 mg/kg, Day 1, M
  AUC0-last/dose: 1.79 ng·h/mL/mg/kg
[3]; oral gavage 10 mg/kg, Day 7, F
  AUC0-last/dose: 5.89 ng·h/mL/mg/kg
[3]; oral gavage 10 mg/kg, Day 7, M
  AUC0-last/dose: 4.81 ng·h/mL/mg/kg
[3]; oral gavage 30 mg/kg, Day 1, F
  AUC0-last/dose: 3.17 ng·h/mL/mg/kg
[3]; oral gavage 30 mg/kg, Day 1, M
  AUC0-last/dose: 3.03 ng·h/mL/mg/kg
[3]; oral gavage 30 mg/kg, Day 7, F
  AUC0-last/dose: 3.56 ng·h/mL/mg/kg
[3]; oral gavage 30 mg/kg, Day 7, M
  AUC0-last/dose: 2.87 ng·h/mL/mg/kg
[3]; oral gavage 100 mg/kg, Day 1, F
  AUC0-last/dose: 3.41 ng·h/mL/mg/kg
[3]; oral gavage 100 mg/kg, Day 1, M
  AUC0-last/dose: 1.76 ng·h/mL/mg/kg
[3]; oral gavage 100 mg/kg, Day 7, F
  AUC0-last/dose: 2.79 ng·h/mL/mg/kg
[3]; oral gavage 100 mg/kg, Day 7, M
  AUC0-last/dose: 1.85 ng·h/mL/mg/kg
[3]; repeated oral dosing for 7 consecutive days
  Accumulation in plasma: No significant accumulation
[4]; 10 µM, 60 min, 37 °C, NADPH
  Metabolism (Phase I biotransformations): not metabolized; also recorded: No Phase I biotransformations
[4]; 60 min incubation
  Level above which no metabolism was observed: ≤ 0.1 % of the parent drug
[5]
  Findings: No maternal toxicity or effects on intrauterine growth and survival up to 1000 mg/kg/day
